Screening data as filed in PubChem.
An excerpt weighted towards active compounds, which were near 4.9% of everything screened.
STAT1 act-1 = STAT1 signaling activation; NIH 3T3 STAT1-luciferase reporter, IFN-gamma, luminescence; 100% = IFN-gamma alone, no compound; activation (% of control), % at 5.5 µM; 200,000 tested, 2.6% active;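 active means activation above the screen-wide mean activation plus 3 SD, cut at about 130% in these data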;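 further: raw ratio to IFN-gamma control signal so 100% means no change and 0% no light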
STAT1 inh = inhibitors of IFN-gamma induced STAT1 signaling | NIH 3T3 STAT1-luciferase reporter, luminescence | 200,000 tested, 0.35% active | AID 920 | inhibition, % at 5.5 µM;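 active means inhibition above a set limit, the mean inhibition across all tested compounds plus 3 SD, cut at about 34% in these data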;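 further: 0% = IFN-gamma with DMSO and 100% = IFN-gamma with 300 µM nifuroxazide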
STAT3 act-1 = STAT3 signaling activation. U3A cells, IL-6 STAT3-luciferase reporter, luminescence; 100% = signal with IL-6 EC80 alone. activation (% of control), % at 5.6 µM. 190,000 tested, 0.91% active. AID 871;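 active means activation above the screen-wide mean of compound activation plus 3 SD, cut at about 130% in these data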;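 further: 0% = background luminescence of wells with medium and substrate only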
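Material: human STAT1-deficient U3A cells with stable STAT3-luciferase reporter / Probe or stimulus: IL-6 stimulus at 33 ng/mL final / Schedule: 1 h compound pre-exposure, 6 h IL-6 stimulation, 37 °C / Technique: luminescence / Read-out basis: percent of IL-6-only median luminescence / Control set: IL-6-only high control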
FLuc stim CS = firefly luciferase counter-screen for stimulation assays; activation factor at 10 µM; ATPlite luciferase biochemical, luminescence, 10 min; 0 = ATP-free wells, 1 = DMSO control; 200,000 tested, under 10 active; AID 1027;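 active means luciferase activation factor, scaled between plate controls, of at least 2 with compound at 10 µM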
Target sequence (P08659 whole entry, looked up): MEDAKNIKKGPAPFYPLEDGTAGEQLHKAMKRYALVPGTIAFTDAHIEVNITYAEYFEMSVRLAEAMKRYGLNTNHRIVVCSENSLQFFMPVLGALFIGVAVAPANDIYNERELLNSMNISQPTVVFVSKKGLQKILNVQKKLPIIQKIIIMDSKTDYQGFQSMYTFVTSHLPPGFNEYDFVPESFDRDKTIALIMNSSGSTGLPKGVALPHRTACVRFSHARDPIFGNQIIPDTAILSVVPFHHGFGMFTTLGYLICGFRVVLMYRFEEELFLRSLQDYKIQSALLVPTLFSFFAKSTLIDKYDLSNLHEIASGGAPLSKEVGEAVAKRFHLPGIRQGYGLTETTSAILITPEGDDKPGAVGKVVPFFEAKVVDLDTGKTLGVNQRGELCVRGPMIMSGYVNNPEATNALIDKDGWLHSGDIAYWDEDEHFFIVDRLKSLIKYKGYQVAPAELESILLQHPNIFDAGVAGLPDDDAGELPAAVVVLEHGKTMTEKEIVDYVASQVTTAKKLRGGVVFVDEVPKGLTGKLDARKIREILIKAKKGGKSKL
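Assay system: Luciferase/luciferin reagent mix; Medium: PBS as buffer for the ATP substrate; Dosing: test compounds dosed from 2 mM stocks in 100% DMSO; Times: 10 min, room temperature; Signal: luminescence from luciferase reaction; Read-out: luciferase activation; Controls: No-ATP low control, compound-free enzyme-plus-ATP high control.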
STAT3 blocker = reduces IL-6 driven STAT3 reporter signal. U3A cells, IL-6 STAT3-luciferase reporter, luminescence; host cell line lacks STAT1. inhibition, % at 5.5 µM. 190,000 tested, 0.89% active. AID 862;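 active means inhibition above the mean inhibition across all screened compounds plus 3 SD, cut at about 44% in these data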;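 further: 0% = DMSO only wells and 100% = 100 µM nifuroxazide control wells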
FLuc inhib CS = inhibits firefly luciferase, flagging false hits in luciferase inhibition screens; inhibition, % at 10 µM; 200,000 tested, 1.5% active; ATPLite firefly luciferase biochemical luminescence, 10 min; P08659;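 active means inhibition above about 50% when tested at 10 µM, limit read from the data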
STAT3 act-2 = confirmation of STAT3 signaling activators. shares compounds with STAT3 act-1. U3A STAT3-luciferase reporter, IL-6 potentiation, luminescence; U3A cells lack STAT1; 100 means same as IL-6 alone. potentiation (% of control), % at 5.7 µM. 1,200 tested, 64% active;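 active means percent activation of the STAT3 luciferase reporter above a set limit taken from the earlier primary screen, cut at about 130% in these data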;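 further: 0% = background signal of medium plus substrate and 100% = median of IL-6 with DMSO wells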
NFkB act STAT3ct = activates NF-kappaB, counter-screen to STAT3 activators | 1,200 tested, 11% active | AID 1309 | shares compounds with STAT3 act-1 | human cells, NF-kappaB reporter activation | activation (% of control), % at 5.7 µM; in the data active means activation above about 120%;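 further: reporter induced by TNF-alpha stimulation; 100% = median of stimulated DMSO wells and 0% = no signal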
STAT1 act-2 = activates STAT1, counter-screen to STAT3 activators | NIH 3T3 STAT1-luciferase reporter, IFN-gamma, luminescence | activation (% of control), % at 5.7 µM | 1,200 tested, 13% active | shares compounds with STAT3 act-1;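 active means activation above the solvent-only control well mean plus 3 SD, set per screening run, cut at about 120% in these data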;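 further: 100% = IFN-gamma with DMSO median signal so 100% means no change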
* marks the source's active call; other numbers are inactive results; . = not tested or not shown.

SMILES	STAT1 act-1	STAT1 inh	STAT3 act-1	FLuc stim CS	STAT3 blocker	FLuc inhib CS	STAT3 act-2	NFkB act STAT3ct	STAT1 act-2
COc1ccc(N(C(C)=O)c2nc(C)cc(C)c2C#N)c(OC)c1	100	0	154*	1.1	-60	-6	157*	103	100
O=C1CC(N2CCC(O)(c3ccc(Br)cc3)CC2)C(=O)N1c1ccc(Cl)cc1 (stereo not given)	103	-3	100	1	-3	0	.	.	.
O=C(N/N=C/C1CC=CCC1)c1ccc(O)cc1O (stereo not given)	94	7	94	0.9	8	11	.	.	.
Clc1ccccc1-c1nnc(-c2ccccc2Cl)o1	122	-24	99	0.6	4	41	.	.	.
Nc1nnc(SCC(=O)OCC(=O)Nc2ccccc2)s1	103	-5	109	1	-5	-2	.	.	.
O=C(Nc1ccccc1OC(=O)c1ccc(Cl)cc1)c1ccc(Cl)cc1	97	3	136*	1	-50	0	141*	115	99
CC1=C(C#N)C(c2ccccc2O)C(C#N)=C(C)N1	93	7	143*	1	-47	2	151*	103	99
CCN(CC)S(=O)(=O)c1cc(C(=O)NCCN2CCOCC2)ccc1Cl	100	-2	98	1.1	6	-6	.	.	.
Cc1c(C(=O)Nc2nc3ccccc3[nH]2)oc2c(Cl)cccc12	105	-6	143*	0.9	-46	8	178*	121*	122*
Cc1cccc(C)c1NC(=O)Nc1ccc2c(c1)OCO2	111	-11	106	1	-7	-1	.	.	.
Oc1oc(-c2ccco2)nc1C=Nc1ccccc1	118	-19	95	0.9	9	15	.	.	.
Cc1cccn2c(=O)c(/C=N/O)c(N3CCOCC3)nc12	100	-2	98	1	5	-4	.	.	.
Cc1ccccc1-n1c(SCC(=O)Nc2ccccc2)nc2nc3c(cc2c1=O)CCCC3	94	6	99	1.1	-1	-10	.	.	.
CCOc1ccc(CN2CCN(Cc3cc4ccccc4[nH]3)CC2CCO)cc1 (stereo not given)	86	14	143*	1	-42	-4	191*	113	109
O=C1Nc2ccc(Br)cc2C1(O)Cc1ccccn1 (stereo not given)	96	4	104	1	-1	-3	.	.	.
Cc1cc(-c2nc3c4c5c(sc4[nH]c(=O)n3n2)CCC5)c(C)o1	98	2	151*	1.1	-57	-6	134*	97	94
CCC(C)NC(=O)C(NS(=O)(=O)c1cccc2nsnc12)c1ccccc1 (stereo not given)	99	1	139*	1.1	-39	-6	96	115	117
Cc1ccc(-n2nnnc2SCC(=O)c2cc(C)n(CC3CCCO3)c2C)cc1 (stereo not given)	.	.	.	1.1	.	-9	.	.	.
COc1cc(CCC(=O)Nc2nnc(-c3cccnc3)s2)cc(OC)c1OC	103	-5	93	1	10	0	.	.	.
CCCCCCC(=O)Nc1nc(C)c(-c2csc(Nc3ccc(Cl)cc3)n2)s1	81	20	136*	1.1	-35	-8	126	108	94
CC(C)NC(=O)NC(=O)COC(=O)/C=C/c1ccccc1[N+](=O)[O-]	72	29	147*	1	-55	-5	159*	111	80
Cc1nc(NC(=O)CC(C)C)sc1-c1csc(Nc2ccc(Cl)cc2)n1	95	6	141*	1.1	-51	-8	120	100	99
CCCn1c2ccccc2c2nnc(SCC(=O)OC)nc21	100	0	102	1	0	-4	.	.	.
CC(C)c1cc(C(=O)Nc2ccc3c(c2)OCO3)no1	116	-21	92	0.5	9	45	.	.	.
O=S(=O)(NC1CCCC1)c1ccc(S(=O)(=O)N(Cc2cccs2)CC2CCCO2)cc1 (stereo not given)	93	8	104	1	-3	-2	.	.	.
SMILES	STAT1 act-1	STAT1 inh	STAT3 act-1	FLuc stim CS	STAT3 blocker	FLuc inhib CS	STAT3 act-2	NFkB act STAT3ct	STAT1 act-2
O=c1c2ccccc2nnn1Cc1ccc2ccccc2c1	101	-3	116	1.1	-11	-10	.	.	.
CCOC(=O)C1(CCOC)CCN(Cc2nc(C(C)C)cs2)CC1	93	6	114	1.1	-14	-8	.	.	.
COc1ccc(CCNC(=O)CO/N=C/c2cc3c(cc2Br)OCO3)cc1OC	94	5	97	1	5	-2	.	.	.
CCOC(=O)CC1=NN(c2ccccc2)C(=O)/C1=C\c1ccc(OC)cc1OC	102	-2	103	1.1	-3	-8	.	.	.
COc1ccccc1-c1nnc2n1N=C(c1ccc(O)c(O)c1)CS2	98	3	136*	1	-38	0	127	160*	125*
CN=c1c([N+](=O)[O-])nn(-c2ccc3c(c2)OCCO3)n1O	115	-18	90	1	16	2	.	.	.
O=C(Nc1ccccc1N1CCN(C(=O)c2ccc(Cl)cc2)CC1)c1cc2ccccc2o1	98	2	147*	1.1	-48	-8	123	98	105
Cc1nnc(SCC(=O)N2CCCC2)n(N)c1=O	100	0	100	1	4	-3	.	.	.
COc1ccc(CNc2ccc3cn[nH]c3c2)c(OC)c1OC	90	11	144*	1	-53	1	129	95	93
CN1N=C(C(=O)N2CCc3c([nH]c4ccccc34)C2c2ccccc2Cl)CCC1=O (stereo not given)	112	-15	156*	1	-59	-3	178*	121*	123*
Cc1oc(/N=C/c2ccccc2O)c(C#N)c1C	105	-5	146*	1	-49	0	157*	106	101
CSc1nc(/C=C2\C=Nc3ccccc32)c(O)n1C	100	0	146*	0.6	-55	36	155*	111	103
Cc1cccc(C2c3[nH]c4ccccc4c3CCN2C(=O)c2nn(C)c(=O)c3ccccc23)n1 (stereo not given)	98	1	137*	1	-38	0	132	106	94
O=C(CCC(=O)NNC(=O)Nc1cccc(Cl)c1)NCc1ccccc1	106	-8	100	1	4	-4	.	.	.
